# Reference: ChEMBL document CHEMBL4038305, “Benzoxaborole Antimalarial Agents. Part 5. Lead Optimization of Novel Amide Pyrazinyloxy Benzoxaboroles and Identification of a Preclinical Candidate” (J Med Chem, 2017)
# pIC50: −log10 of the molar value.
# How the values were obtained:
# Plasmodium berghei [1] = assay: Antimalarial activity against Plasmodium berghei infected in Swiss Webster mouse assessed as mouse survival rate at 33 mg/kg administered once daily via oral gavage for 4 consecutive days beginning 1 hr after infection measured on day 5 post infection relative to control; assay type: functional
# In short: (§1)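 P. berghei-infected erythrocytes taken from a previously infected mouse were injected intraperitoneally. Oral dosing, once daily for 4 consecutive days, began 1 h after infection, in polyethylene glycol 300/propylene glycol/water (55/25/20 by weight). Chloroquine at 30 mg/kg was the positive control, with a vehicle-only group. Percent survival was recorded daily from day 4 to day 20.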
# Plasmodium falciparum [2] = assay: Antimalarial activity against chloroquine-sensitive Plasmodium falciparum 3D7 infected in human erythrocytes assessed as reduction in [3H]-hypoxanthine incorporation preincubated for 24 hrs followed by [3H]-hypoxanthine addition measured after 24 hrs by scintillation counting method; assay type: functional, cell-based
# In short: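 P. falciparum 3D7 cultures were exposed to the compound for 48 h, with atovaquone as the reference control. IC50 was taken from three replicates.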
# Plasmodium berghei [3] = assay: Antimalarial activity against Plasmodium berghei infected in Swiss Webster mouse assessed as mouse survival rate at 11 mg/kg administered once daily via oral gavage for 4 consecutive days beginning 1 hr after infection measured on day 5 post infection relative to control; assay type: functional; in short: as §1
# Plasmodium berghei [4] = assay: Antimalarial activity against Plasmodium berghei infected in Swiss Webster mouse assessed as mouse survival rate at 100 mg/kg administered once daily via oral gavage for 4 consecutive days beginning 1 hr after infection measured on day 8 post infection relative to control; assay type: functional
# In short: (§2)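 Mice given an intraperitoneal injection of P. berghei-infected erythrocytes taken from a previously infected animal. Oral dosing once daily for 4 consecutive days, starting 1 h after infection. Vehicle: polyethylene glycol 300/propylene glycol/water (weight ratio 55/25/20). Percent survival recorded daily from day 4 to day 20. Chloroquine 30 mg/kg and vehicle-only groups served as controls.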
# Plasmodium berghei [5] = assay: Antimalarial activity against Plasmodium berghei infected in Swiss Webster mouse assessed as mouse survival rate at 0.4 mg/kg administered once daily via oral gavage for 4 consecutive days beginning 1 hr after infection measured on day 5 post infection relative to control; assay type: functional; in short: as §2
# Plasmodium berghei [6] = assay: Antimalarial activity against Plasmodium berghei infected in Swiss Webster mouse assessed as mouse survival rate at 100 mg/kg administered once daily via oral gavage for 4 consecutive days beginning 1 hr after infection measured on day 6 post infection relative to control; assay type: functional; in short: as §2
# Plasmodium berghei [7] = assay: Antimalarial activity against Plasmodium berghei infected in Swiss Webster mouse assessed as mouse survival rate at 33 mg/kg administered once daily via oral gavage for 4 consecutive days beginning 1 hr after infection measured on day 8 post infection relative to control; assay type: functional; in short: as §1
# Plasmodium berghei [8] = assay: Antimalarial activity against Plasmodium berghei infected in Swiss Webster mouse assessed as mouse survival rate at 11 mg/kg administered once daily via oral gavage for 4 consecutive days beginning 1 hr after infection measured on day 7 post infection relative to control; assay type: functional; in short: as §1
# Plasmodium berghei [9] = assay: Antimalarial activity against Plasmodium berghei infected in Swiss Webster mouse assessed as mouse survival rate at 100 mg/kg administered once daily via oral gavage for 4 consecutive days beginning 1 hr after infection measured on day 9 post infection relative to control; assay type: functional; in short: as §2
# Plasmodium berghei [10] = assay: Antimalarial activity against Plasmodium berghei infected in Swiss Webster mouse assessed as mouse survival rate at 100 mg/kg administered once daily via oral gavage for 4 consecutive days beginning 1 hr after infection measured on day 5 post infection relative to control; assay type: functional; in short: as §2
# Plasmodium berghei [11] = assay: Antimalarial activity against Plasmodium berghei infected in Swiss Webster mouse assessed as mouse survival rate at 33 mg/kg administered once daily via oral gavage for 4 consecutive days beginning 1 hr after infection measured on day 12 post infection relative to control; assay type: functional; in short: as §1
# Plasmodium berghei [12] = assay: Antimalarial activity against Plasmodium berghei infected in Swiss Webster mouse assessed as mouse survival rate at 3.7 mg/kg administered once daily via oral gavage for 4 consecutive days beginning 1 hr after infection measured on day 6 post infection relative to control; assay type: functional; in short: as §1
# Plasmodium berghei [13] = assay: Antimalarial activity against Plasmodium berghei infected in Swiss Webster mouse assessed as mouse survival rate at 33 mg/kg administered once daily via oral gavage for 4 consecutive days beginning 1 hr after infection measured on day 4 post infection relative to control; assay type: functional; in short: as §1
# [14] = Metabolic stability in human hepatocytes at 22 uM after 44 hrs; assay type: ADME, cell-based, Hepatocyte
# Plasmodium berghei [15] = assay: Antimalarial activity against Plasmodium berghei infected in Swiss Webster mouse assessed as mouse survival rate at 1.2 mg/kg administered once daily via oral gavage for 4 consecutive days beginning 1 hr after infection measured on day 4 post infection relative to control; assay type: functional; in short: as §2
# Plasmodium falciparum [16] = assay: Antimalarial activity against Plasmodium falciparum 3D7 0087/N9 infected in NOD/SCID IL2R gamma null mouse assessed as reduction in parasitemia administered once daily via oral gavage for 4 consecutive days measured on day 4 post infection; assay type: functional; details: 3D7 0087/N9, po, 96 h
# In short: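 Human-erythrocyte-engrafted NODscidIL2Rγnull mice carrying P. falciparum Pf3D70087/N9 in peripheral blood; compound given orally once daily for four consecutive days.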
# Plasmodium berghei [17] = assay: Antimalarial activity against Plasmodium berghei infected in Swiss Webster mouse assessed as mouse survival rate at 33 mg/kg administered once daily via oral gavage for 4 consecutive days beginning 1 hr after infection measured on day 14 post infection relative to control; assay type: functional; in short: as §1
# Plasmodium berghei [18] = assay: Antimalarial activity against Plasmodium berghei infected in Swiss Webster mouse assessed as mouse survival rate at 33 mg/kg administered once daily via oral gavage for 4 consecutive days beginning 1 hr after infection measured on day 6 post infection relative to control; assay type: functional; in short: as §1
# Plasmodium berghei [19] = assay: Antimalarial activity against Plasmodium berghei infected in Swiss Webster mouse assessed as mouse survival rate at 0.4 mg/kg administered once daily via oral gavage for 4 consecutive days beginning 1 hr after infection measured on day 4 post infection relative to control; assay type: functional; in short: as §2
# Plasmodium berghei [20] = assay: Antimalarial activity against Plasmodium berghei infected in Swiss Webster mouse assessed as mouse survival rate at 1.2 mg/kg administered once daily via oral gavage for 4 consecutive days beginning 1 hr after infection measured on day 6 post infection relative to control; assay type: functional; in short: as §2
# Plasmodium falciparum [21] = assay: Antimalarial activity against chloroquine-resistant Plasmodium falciparum W2 infected in human erythrocytes after 48 hrs by YOYO-1 dye based flow cytometric analysis; assay type: functional, cell-based; details: W2, 48 h
# In short: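 P. falciparum W2 cultures were exposed to the compound for 48 h, with artemisinin and chloroquine as reference controls. IC50 was taken from two independent replicates.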
# Plasmodium berghei [22] = assay: Antimalarial activity against Plasmodium berghei infected in Swiss Webster mouse assessed as mouse survival rate at 3.7 mg/kg administered once daily via oral gavage for 4 consecutive days beginning 1 hr after infection measured on day 7 post infection relative to control; assay type: functional; in short: as §1
# Plasmodium berghei [23] = assay: Antimalarial activity against Plasmodium berghei infected in Swiss Webster mouse assessed as mouse survival rate at 0.4 mg/kg administered once daily via oral gavage for 4 consecutive days beginning 1 hr after infection measured on day 7 post infection relative to control; assay type: functional; in short: as §2
# Plasmodium berghei [24] = assay: Antimalarial activity against Plasmodium berghei infected in Swiss Webster mouse assessed as mouse survival rate at 11 mg/kg administered once daily via oral gavage for 4 consecutive days beginning 1 hr after infection measured on day 8 post infection relative to control; assay type: functional; in short: as §1
# Plasmodium berghei [25] = assay: Antimalarial activity against Plasmodium berghei infected in Swiss Webster mouse assessed as mouse survival rate at 33 mg/kg administered once daily via oral gavage for 4 consecutive days beginning 1 hr after infection measured on day 9 post infection relative to control; assay type: functional; in short: as §1
# Plasmodium berghei [26] = assay: Antimalarial activity against Plasmodium berghei infected in Swiss Webster mouse assessed as mouse survival rate at 100 mg/kg administered once daily via oral gavage for 4 consecutive days beginning 1 hr after infection measured on day 10 post infection relative to control; assay type: functional; in short: as §2
Compound,survival at 33 mg/kg (Plasmodium berghei [1]) [%],pIC50 (Plasmodium falciparum [2]),survival at 11 mg/kg (Plasmodium berghei [3]) [%],survival at 100 mg/kg (Plasmodium berghei [4]) [%],survival at 0.4 mg/kg (Plasmodium berghei [5]) [%],survival at 100 mg/kg (Plasmodium berghei [6]) [%],survival at 33 mg/kg (Plasmodium berghei [7]) [%],survival at 11 mg/kg (Plasmodium berghei [8]) [%],survival at 100 mg/kg (Plasmodium berghei [9]) [%],survival at 100 mg/kg (Plasmodium berghei [10]) [%],survival at 33 mg/kg (Plasmodium berghei [11]) [%],survival at 3.7 mg/kg (Plasmodium berghei [12]) [%],survival at 33 mg/kg (Plasmodium berghei [13]) [%],Stability [14],survival at 1.2 mg/kg (Plasmodium berghei [15]) [%],ED90 (Plasmodium falciparum [16]) [mg/kg],survival at 33 mg/kg (Plasmodium berghei [17]) [%],survival at 33 mg/kg (Plasmodium berghei [18]) [%],survival at 0.4 mg/kg (Plasmodium berghei [19]) [%],survival at 1.2 mg/kg (Plasmodium berghei [20]) [%],also measured
Cc1c(Oc2cnc(C(=O)N3CC(C)(O)C3)cn2)ccc2c1B(O)OC2,100,7.37,100,100,100,100,100,100,100,100,100,100,100,Stable,100,0.85,0,100,100,100,pIC50 (Plasmodium falciparum [21]): 7.49; survival at 3.7 mg/kg (Plasmodium berghei [22]): 60%; survival at 0.4 mg/kg (Plasmodium berghei [23]): 0%; survival at 11 mg/kg (Plasmodium berghei [24]): 100%; survival at 33 mg/kg (Plasmodium berghei [25]): 100%; survival at 100 mg/kg (Plasmodium berghei [26]): 100%
CCC1(O)CN(C(=O)c2cnc(Oc3ccc4c(c3C)B(O)OC4)cn2)C1,100,7.26,100,100,100,100,100,40,100,100,20,100,100,Stable,100,0.84,0,100,100,100,pIC50 (Plasmodium falciparum [21]): 7.54; survival at 3.7 mg/kg (Plasmodium berghei [22]): 0%; survival at 0.4 mg/kg (Plasmodium berghei [23]): 0%; survival at 11 mg/kg (Plasmodium berghei [24]): 0%; survival at 33 mg/kg (Plasmodium berghei [25]): 80%; survival at 100 mg/kg (Plasmodium berghei [26]): 100%
